Rows were chosen to be rich in hits. Some 1.6% of all compounds tested hit in one or more screens of this group.
HKDC1 inh: inhibitors of human hexokinase HKDC1; AID 493160; inhibition, % at 20 µM; recombinant HKDC1, G6PDH/diaphorase resazurin coupled fluorescence; hit rate 0.16% among 340,000; Q2TB90;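 active = inhibition above about 35% when tested at 20 µM, limit read from the data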
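Test system: HK5 enzyme. Quantity: 5 µg/mL HK5 final. Reagent: glucose and ATP substrates. Schedule: 90 min reaction incubation at room temperature, dark. Technique: resazurin-to-resorufin fluorescence via G6PDH and diaphorase coupling, 525/613 nm. Control set: DMSO wells with and without enzyme mix.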
TDP2 absorb: blocks human TDP2 phosphodiesterase activity; recombinant TDP2, T5PNP hydrolysis, p-nitrophenol absorbance 415 nm; inhibition, % at 12.8 µM; hit rate 0.34% among 370,000;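 active = inhibition above the mean of all tested compounds plus 3 SD, set per campaign, cut at about 25% in these data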
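Assay system: recombinant human TDP2 / Reagent: T5PNP substrate at 5 mM, a TopII-DNA adduct mimic / Measured by: epi absorbance from released p-nitrophenol / Evaluation: % inhibition relative to enzyme-containing and enzyme-free wells / Control set: enzyme-free and DMSO wells / Replicates: each compound tested once, singlicate / Schedule: enzyme reaction with compound for 2 h at 37 °C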
GSTO1 counter: counter-screen for RBBP9 inhibitors: inhibitors of human GSTO1; P78417; recombinant GSTO1, activity-based probe fluorescence polarization; inhibition, % at 5.96 µM; hit rate 1.1% among 300,000; AID 1974;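 active = inhibition above the campaign mean inhibition plus 3 SD, cut at about 35% in these data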
CTSL1 counter: counter-screen for PFM18AAP inhibitors: inhibitors of F. hepatica cathepsin L1 | recombinant F. hepatica cathepsin L1, Z-Leu-Arg-MCA fluorescence | inhibition, % at 5.96 µM | hit rate 0.49% among 300,000;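 active = inhibition above the mean of all tested compounds plus 3 SD, set per screening campaign, cut at about 17% in these data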
PAD4 FP inh: inhibitors of human PAD4; recombinant PAD4, RCA probe fluorescence polarization; inhibition, % at 6.36 µM; Q9UM07; hit rate 0.41% among 330,000;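 active = percent inhibition above a cutoff equal to the mean of all tested compounds plus 3 SD, cut at about 15% in these data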
UCH37 DUB inh: blocks the human deubiquitinase UCH37; Q9Y5K5; purified proteasome/UCH37, Ub-AMC cleavage fluorescence; inhibition, % (no concentration beside the values); hit rate 0.33% among 330,000; AID 588478;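 active = mean inhibition over replicate wells above about 20%, limit read from the data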
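system = Proteasome-associated human UCH37 deubiquitinase | amount = 0.15 nM proteasome as dispensed | medium = pH 7.4 Tris-HCl (50 mM) with ovalbumin, ATP-MgCl2, DTT | incubation = 30 min preincubation with enzyme, 25 min cleavage at room temperature | detection = AMC fluorescence 355/460 nm | read-out basis = percent inhibition | controls = no-proteasome and no-compound wells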
HKDC1 act conf2: confirmation of human HKDC1 activators; shares compounds with HKDC1 inh; recombinant HKDC1, G6PDH/diaphorase resazurin fluorescence; stronger effect = lower value; inhibition, % at 20 µM; hit rate 14% among 740;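 active = inhibition at or below a set negative limit, negative inhibition meaning the enzyme was activated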
UCH37 confirm: confirmation of human UCH37 deubiquitinating enzyme inhibitors. shares compounds with UCH37 DUB inh. Proteasome-bound UCH37, Ub-AMC cleavage fluorescence. inhibition, % at 20 µM. hit rate 27% among 480. AID 624100;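 active = average inhibition over replicates above about 50%, so the earlier screening hit is confirmed, limit read from the data; inactive = the rest, counted as false positives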;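 also: based on cleavage rate fitted by regression over a 30 min kinetic read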
TDP2 confirm: human TDP2 inhibition, confirmation; shares compounds with TDP2 absorb; recombinant human TDP2, absorbance read-out; inhibition, % at 12.8 µM; hit rate 22% among 1,100; AID 743263; in the data active = inhibition above about 25%
Hits are given with their value; 0 = inactive; - = no result shown.

SMILES	HKDC1 inh	TDP2 absorb	GSTO1 counter	CTSL1 counter	PAD4 FP inh	UCH37 DUB inh	UCH37 confirm	others
COc1ccc(C2=C(Nc3ccc(C)cc3)c3ccccc3C2=O)cc1	0	0	0	0	0	0	-
CCCN1C(=O)SC(CC(=O)Nc2ccc(C)cc2)C1=O (centres undefined)	0	0	0	0	0	0	-
CC1=Nc2ccccc2/C1=C/c1sc(=S)n(-c2cccc(C(=O)O)c2)c1O	0	0	-	-	-	26.5	56.7
CC1CCCCC1=NNS(=O)(=O)c1ccc(Br)cc1 (centres undefined)	-	-	-	-	-	0	-
Nc1cc(-c2cccc([N+](=O)[O-])c2)[nH]n1	0	0	0	0	0	39.1	0
CN(C(=O)c1ccc(NC(=O)Cc2cccc([N+](=O)[O-])c2)cc1)C1CCCC1	0	0	-	-	0	0	-
Cc1cc(C(=O)C[N+]2(C)CCOCC2)c(C)n1-c1ccc(Br)cc1	0	0	0	0	0	44.7	0
Cc1ccccc1NS(=O)(=O)c1cc(C(=O)NCCC2=CCCCC2)ccc1Cl	0	0	0	0	0	54.7	0
O=C(CN1CCCc2ccccc21)NN=Cc1ccccc1O	-	-	-	-	-	0	-
COc1ccccc1-c1cc(C(=O)NN=Cc2cn(C)nc2C)c2ccccc2n1	-	-	-	-	-	0	-
COc1ccc(Cc2nnc(NN=Cc3ccc(O)cc3O)[nH]c2=O)cc1OC	-	-	-	-	-	0	-
O=Nc1c(O)ccc2cc(S(=O)(=O)O)ccc12	0	-	-	-	-	0	-	HKDC1 act conf2=0
Cc1ccc(N=Cc2cc(Cc3ccccc3Cl)cc([N+](=O)[O-])c2O)c(O)c1	0	-	0	0	0	0	-	HKDC1 act conf2=0
O=C(CNC(=O)C1COc2ccccc2O1)NN=Cc1ccc([N+](=O)[O-])cc1 (centres undefined)	-	-	-	-	-	0	-
COc1cc(OC)c(OC)cc1C=NNC(=O)c1cnccn1	-	-	-	-	-	41.4	0
O=C(O)CSc1cc(NS(=O)(=O)c2cccc([N+](=O)[O-])c2)c2ccccc2c1O	59.5	62.9	-	-	-	30.5	82.7	HKDC1 act conf2=0;TDP2 confirm=70.1
O=C(NN=C1CC(=NNC(=O)c2ccncc2)c2ccccc21)c1ccncc1	-	-	-	-	-	45.7	76.5
CC(=O)Nc1ccc(S(=O)(=O)N2CCC(c3nc4ccc(C)cc4[nH]3)CC2)cc1	0	0	0	0	0	28.1	0
O=c1oc(Nc2ccccc2Cl)nc2ccccc12	0	0	-	-	-	0	-
Clc1ccc(Nc2nc(-c3ccncc3)cs2)cc1	0	0	0	0	0	49.4	0
CS(=O)(=O)NCCC1=CCCCC1	0	0	0	0	0	43.8	79.6
[O-][n+]1cccc2c(Br)cc(Br)c(O)c21	0	0	46.3	0	0	45.3	0
COc1cc(OC)c([N+](=O)[O-])cc1C=NNC(=O)c1ccncc1	-	-	-	-	-	44.3	0
COc1cc(C=NNC(=O)C(Cc2c[nH]c3ccccc23)NC(=O)OCC(C)C)cc([N+](=O)[O-])c1OCc1ccccc1 (centres undefined)	-	-	-	-	-	0	-
Cc1ccc(/C=C/c2ccc(N(C)C)cc2)[n+](C)c1	0	0	0	0	0	27.2	0
SMILES	HKDC1 inh	TDP2 absorb	GSTO1 counter	CTSL1 counter	PAD4 FP inh	UCH37 DUB inh	UCH37 confirm	others
O=C(O)CC1S/C(=N/N=Cc2ccc(-c3ccc(Cl)cc3[N+](=O)[O-])o2)NC1=O (centres undefined)	-	-	-	-	-	27.8	0
O=C(O)c1ccc2nc(-c3ccccc3)c(-c3ccccc3)nc2c1	0	0	0	0	0	0	-
CCOc1ccc(C(=O)NCCC2=CCCCC2)cc1OCC	0	0	0	0	0	31.9	0
COc1ccc(N(C(=O)Cc2cccs2)C(C(=O)NC2CCCC2)c2ccncc2)cc1OC (centres undefined)	0	0	0	0	0	0	-
COc1ccc(N(N=C2Sc3ccccc3C2=O)C(C)=O)cc1	-	-	-	-	-	77.7	0
CCOc1ccc(S(=O)(=O)Nc2cc(SCC(=O)O)c(O)c3ccccc23)cc1	60.3	65.9	-	-	-	0	-	HKDC1 act conf2=0;TDP2 confirm=55.5

Bioassay records: PubChem, several laboratories
